# In PMC4456214 (Molecular cancer therapeutics, 2015):
# Several values for one entry are separate records, joined by “and”; a condition that tells them apart may be missing. Equal entries are not always repeated.
# Experiments:
# MCF7 xenografts = assay: MCF7 xenograft model; format: in vivo, nude mice
# Summary of the method: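 One million MCF7 cells in Matrigel went subcutaneously on both flanks of 6-week-old NCR nude mice. After tumours reached 100 mm3, test compound at 3 mg/kg or 1:1 PBS:DMSO vehicle was given intraperitoneally on days 0, 2 and 4 (n=5 mice, 10 tumours). Caliper measurements every other day, mean volume with SEM. Treated tumours from three animals were Western blotted for signalling proteins.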
# MCF7 = assay: MTT cell proliferation assay, MCF7; format: cell-based; conditions: 72 hours
# Summary of the method: (§1)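 Cells were plated at 2000 per well (MEFs) or 5000 per well (HeLa, MCF7) and left to attach overnight. Test compound at various concentrations was added, final DMSO 1%, for 72 h at 5% CO2. After 3 PBS washes, fresh medium with MTT reagent was added for 4 h at 37 °C in the dark, then detergent buffer. Absorbance was read at 570 nm. At least two independent experiments, each in triplicate.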
# Hsp70-Bag3 interaction = Hsp70-Bag3 interaction (Homo sapiens, UniProt P0DMV8); assay: Co-immunoprecipitation of Hsp70 from HeLa cells, blotted for Bag3; format: cell-based; conditions: 50 μM
# Chain of Hsp70-Bag3 interaction (P0DMV8 2-641 limits assumed): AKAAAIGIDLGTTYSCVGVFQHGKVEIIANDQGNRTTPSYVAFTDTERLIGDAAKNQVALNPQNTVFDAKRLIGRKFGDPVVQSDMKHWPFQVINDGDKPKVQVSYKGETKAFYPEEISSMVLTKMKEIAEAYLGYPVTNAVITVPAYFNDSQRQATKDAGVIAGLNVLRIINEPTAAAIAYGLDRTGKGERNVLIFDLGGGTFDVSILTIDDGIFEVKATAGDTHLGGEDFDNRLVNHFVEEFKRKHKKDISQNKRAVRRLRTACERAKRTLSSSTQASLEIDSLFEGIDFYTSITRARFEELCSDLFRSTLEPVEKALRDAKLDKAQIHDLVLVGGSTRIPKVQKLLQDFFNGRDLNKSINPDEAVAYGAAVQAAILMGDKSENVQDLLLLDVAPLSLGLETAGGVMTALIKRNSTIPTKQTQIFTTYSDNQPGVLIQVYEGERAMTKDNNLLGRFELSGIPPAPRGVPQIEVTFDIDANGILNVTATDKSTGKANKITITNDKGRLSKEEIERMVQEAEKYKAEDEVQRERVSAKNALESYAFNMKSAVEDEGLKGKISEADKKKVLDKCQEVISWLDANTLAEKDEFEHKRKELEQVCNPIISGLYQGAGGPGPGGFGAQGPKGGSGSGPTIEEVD
# Summary of the method: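 HeLa extracts in M-PER lysis buffer at 5 mg total protein per mL. 500 μL samples took rabbit polyclonal anti-Hsp70 or goat IgG control, plus 1% DMSO or test compound at 50 μM final (5 mM stock). Rotated overnight at 4 °C, then 4 h on protein A/G Sepharose. Washed in PBS pH 7.4, eluted in SDS dye, run on 4–15% Tris-Tricine gel, immunoblotted for Hsp70 and Bag3 with chemiluminescence detection. Triplicate, quantification averaged.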
# Animal toxicity study = format: in vivo, NSG mice
# OPM2 = assay: Luciferase viability assay, multiple myeloma line OPM2; format: cell-based, Human; conditions: 72 hours
# Summary of the method: (§2)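 Myeloma cells stably transduced with firefly luciferase were exposed to test compound at 11 concentrations between 30 nM and 30 uM for 72 h. Luciferin substrate was then added and bioluminescence read. Signal was normalised to mock-treated wells (100%) and no-cell wells (0%). IC50 came from fitted dose-response curves.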
# [1] = test system: mouse embryonic fibroblasts (MEFs); assay: MTT cell proliferation assay in normal fibroblasts; format: cell-based; conditions: read-out: EC50, MEFs, 72 hours
# Summary of the method: as §1
# Pharmacokinetics in mice = format: in vivo, NSG mice
# Summary of the method: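 NSG mice (three per group) received test compound at 0.3, 1 or 3 mg/kg intraperitoneally in 1:1 DMSO:PBS, dosed twice weekly for 2 weeks. After the final dose, tail-vein blood was taken at 1, 3, 8 and 24 h. Plasma levels were measured by LC-MS, and pharmacokinetic parameters including terminal half-life were calculated.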
# [2] = test system: FoxM1, HuR, p21, p27 in MCF7 breast cancer cells; assay: Western blot of cancer signaling proteins in MCF7 cells; format: cell-based
# HeLa xenograft = HeLa xenograft model; format: in vivo; conditions: 3 mg/kg, nude mice
# Summary of the method: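 One million HeLa cells in Matrigel were injected subcutaneously on both flanks of 6-week-old NCR nude mice. Once tumours were established, test compound at 3 mg/kg or 1:1 PBS:DMSO vehicle was given intraperitoneally on days 2, 4 and 6 (n=5 mice, 10 tumours per group). Tumours were measured by caliper every other day and mean volumes plotted with SEM.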
# OPM1 = assay: Luciferase viability assay, multiple myeloma line OPM1; format: cell-based, Human; conditions: 72 hours
# Summary of the method: as §2
# HeLa = assay: MTT cell proliferation assay, HeLa; format: cell-based; conditions: 72 hours
# Summary of the method: as §1
# Bag3 (Homo sapiens) = Bag3 (Homo sapiens) (UniProt O95817); conditions: cited from earlier work
# Chain of Bag3 (Homo sapiens) (O95817 2-575): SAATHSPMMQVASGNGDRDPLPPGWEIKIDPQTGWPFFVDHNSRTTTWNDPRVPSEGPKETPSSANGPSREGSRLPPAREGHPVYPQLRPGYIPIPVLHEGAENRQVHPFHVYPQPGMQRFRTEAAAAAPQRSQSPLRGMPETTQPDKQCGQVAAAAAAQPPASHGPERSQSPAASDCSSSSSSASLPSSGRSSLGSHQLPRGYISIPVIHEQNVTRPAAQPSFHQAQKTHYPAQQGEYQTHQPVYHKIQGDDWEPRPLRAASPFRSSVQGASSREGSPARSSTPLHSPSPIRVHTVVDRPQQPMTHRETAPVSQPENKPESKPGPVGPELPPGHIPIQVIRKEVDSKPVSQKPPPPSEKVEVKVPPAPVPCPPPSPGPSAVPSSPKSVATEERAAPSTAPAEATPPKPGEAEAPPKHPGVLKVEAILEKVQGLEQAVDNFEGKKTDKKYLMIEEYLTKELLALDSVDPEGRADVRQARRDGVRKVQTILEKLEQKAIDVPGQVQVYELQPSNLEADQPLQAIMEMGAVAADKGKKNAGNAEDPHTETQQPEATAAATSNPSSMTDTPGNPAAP
# [3] = MCF7 xenograft tumors, Western blot
# Chain of Hsp70 (P0DMV8 2-641): as the sequence (P0DMV8 2-641 limits assumed) above
compound,measurement,setting,value
CCn1c(=O)/c(=C2\Sc3cc(Cl)ccc3N2C)s/c1=C\c1scc[n+]1Cc1ccccc1.[Cl-] [JG-98],"tumor growth, MCF7 xenograft","MCF7 xenografts; 3 mg/kg intraperitoneal on days 0, 2 and 4, nude mice",limited tumor growth until day 6
same,HuR and FoxM1 in tumor samples,MCF7 xenografts; [3],tended to be decreased
same,p21 in tumor samples,MCF7 xenografts; [3],significantly elevated
same,activity against MCF7,MCF7,sub-micromolar activity
same,reduction of Hsp70-Bag3 interaction,Hsp70-Bag3 interaction,~ 60%
same,weight loss,"Animal toxicity study; 0.3, 1, 3 mg/kg intraperitoneal twice a week for 2 weeks, NSG mice",< 10%
same,alanine aminotransferase and total bilirubin,"Animal toxicity study; after the final dose, markers of liver function",in the normal range
same,blood urea nitrogen (BUN) and creatinine levels,"Animal toxicity study; all three dosages, after the final dose, renal function",normal
same,tolerability,"Animal toxicity study; mouse, in vivo, ip",well tolerated
same,sensitivity of OPM2,OPM2,relatively less sensitive
same,EC50,[1],4.5 µM and ~4.5 µM
same,level in plasma,"Pharmacokinetics in mice; 3 mg/kg intraperitoneal, after 1 hour, NSG mice",~ 70 nM
same,terminal half-life,"Pharmacokinetics in mice; all three doses (0.3, 1, 3 mg/kg) intraperitoneal, NSG mice",approximately 20 hours
same,stability in animals,Pharmacokinetics in mice; compared with YM-01,more stable than YM-01
same,oral bioavailability,Pharmacokinetics in mice; mice,not orally bioavailable
same,levels of FoxM1 and HuR,[2],reduced
same,levels of the cell cycle inhibitors p27 and p21,[2],increasing
same,"tumor growth, HeLa xenograft",HeLa xenograft,suppressed tumor growth
same,sensitivity of OPM1,OPM1,relatively less sensitive
same,activity against HeLa,HeLa,sub-micromolar activity
YM-01 [reference compound],reduction of Hsp70-Bag3 interaction,Hsp70-Bag3 interaction,~ 60%
Hsp70 (from UniProt P0DMV8),Kd,Bag3 (Homo sapiens),0.03 µM
